From ChEMBL document CHEMBL1135796, “Inhibition of nNOS activity in rat brain by synthetic kynurenines: structure-activity dependence” (J Med Chem, 2002)

Assays:
[1] = molecular target: Nitric oxide synthase 1 (Rattus norvegicus) (UniProt P29476); assay: Neuronal subtype of Neuronal nitric oxide synthase (nNOS) activity tested on Rat Striatal neurones at the concentration of 10e-7 (M)
Method in brief: (§1)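 Rat striatal crude homogenate (supernatant after 1000g, 5 min) as nNOS source. L-[3H]-arginine to L-[3H]-citrulline conversion: 10 µM L-arginine plus 50 nM tracer, H4biopterin, FAD, 0.1 mM CaCl2, pH 7.6. Compounds added over 10 pM–1 mM. Started with NADPH (0.75 mM final), 30 min at 37 °C. Blank omits NADPH. Activity expressed as % of untreated samples. Three experiments in triplicate, four striata each.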

[2] = molecular target: Nitric oxide synthase 1 (Rattus norvegicus) (UniProt P29476); assay: Neuronal subtype of Neuronal nitric oxide synthase (nNOS) activity tested on Rat Striatal neurones at the concentration of 10e-11 (M); method in brief: as §1
[3] = molecular target: Nitric oxide synthase 1 (Rattus norvegicus) (UniProt P29476); assay: Neuronal subtype of Neuronal nitric oxide synthase (nNOS) activity tested on Rat Striatal neurones at the concentration of 10e-9 (M); method in brief: as §1
[4] = molecular target: Nitric oxide synthase 1 (Rattus norvegicus) (UniProt P29476); assay: Neuronal subtype of Neuronal nitric oxide synthase (nNOS) activity tested on Rat Striatal neurones at the concentration of 0(M); method in brief: as §1
[5] = molecular target: Nitric oxide synthase 1 (Rattus norvegicus) (UniProt P29476); assay: Neuronal subtype of Neuronal nitric oxide synthase (nNOS) activity tested on Rat Striatal neurones at the concentration of 10e-3 (M); method in brief: as §1
[6] = molecular target: Nitric oxide synthase 1 (Rattus norvegicus) (UniProt P29476); assay: Neuronal subtype of Neuronal nitric oxide synthase (nNOS) activity tested on Rat Striatal neurones at the concentration of 10e-5 (M); method in brief: as §1
[7] = Compound tested for solubility measured in 3% ethanol:water or in 3% methanol:water; NS is not soluble; format: ADME; settings: buffer
Nitric oxide synthase 1 = Nitric oxide synthase 1 (Rattus norvegicus, UniProt P29476); assay: 50% inhibitory concentration against Neuronal nitric oxide synthase (nNOS) activity; method in brief: as §1
Nitric oxide synthase 1, sequence (P29476 whole entry): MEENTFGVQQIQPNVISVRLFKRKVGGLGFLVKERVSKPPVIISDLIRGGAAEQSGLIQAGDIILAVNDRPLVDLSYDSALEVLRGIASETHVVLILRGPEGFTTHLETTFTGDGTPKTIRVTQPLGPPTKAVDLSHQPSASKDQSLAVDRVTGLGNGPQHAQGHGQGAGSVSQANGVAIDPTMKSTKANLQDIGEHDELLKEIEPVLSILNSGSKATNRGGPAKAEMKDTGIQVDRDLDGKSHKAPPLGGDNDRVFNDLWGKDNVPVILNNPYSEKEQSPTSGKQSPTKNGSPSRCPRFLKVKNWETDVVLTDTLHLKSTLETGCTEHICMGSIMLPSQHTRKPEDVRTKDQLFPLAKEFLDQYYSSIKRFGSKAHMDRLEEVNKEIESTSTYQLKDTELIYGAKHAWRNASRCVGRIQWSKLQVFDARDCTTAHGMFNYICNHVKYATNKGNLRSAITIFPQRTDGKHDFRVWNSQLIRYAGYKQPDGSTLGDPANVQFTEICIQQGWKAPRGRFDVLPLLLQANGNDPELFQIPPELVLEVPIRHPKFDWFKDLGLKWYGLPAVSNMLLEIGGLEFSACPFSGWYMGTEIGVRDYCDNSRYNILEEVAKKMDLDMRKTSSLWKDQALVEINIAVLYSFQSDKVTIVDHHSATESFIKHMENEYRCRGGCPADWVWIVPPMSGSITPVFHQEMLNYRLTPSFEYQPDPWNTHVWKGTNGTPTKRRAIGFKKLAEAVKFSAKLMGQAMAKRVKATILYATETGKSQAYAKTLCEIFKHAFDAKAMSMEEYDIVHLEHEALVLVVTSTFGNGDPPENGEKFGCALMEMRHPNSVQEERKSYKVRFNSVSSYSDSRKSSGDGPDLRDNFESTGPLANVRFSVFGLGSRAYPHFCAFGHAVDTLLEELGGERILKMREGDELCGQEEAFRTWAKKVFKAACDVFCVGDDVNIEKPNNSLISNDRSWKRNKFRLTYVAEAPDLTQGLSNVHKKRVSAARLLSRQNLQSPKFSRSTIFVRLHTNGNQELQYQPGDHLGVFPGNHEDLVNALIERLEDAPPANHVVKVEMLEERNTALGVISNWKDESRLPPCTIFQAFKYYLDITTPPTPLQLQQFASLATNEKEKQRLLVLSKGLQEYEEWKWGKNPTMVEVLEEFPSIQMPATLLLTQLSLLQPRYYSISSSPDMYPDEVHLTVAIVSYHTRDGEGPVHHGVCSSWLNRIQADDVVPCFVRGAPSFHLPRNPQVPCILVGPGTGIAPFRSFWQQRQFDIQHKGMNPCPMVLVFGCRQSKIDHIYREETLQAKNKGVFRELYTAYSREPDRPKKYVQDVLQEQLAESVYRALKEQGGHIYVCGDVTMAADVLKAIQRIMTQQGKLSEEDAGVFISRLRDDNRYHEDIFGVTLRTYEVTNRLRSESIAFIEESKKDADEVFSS

Nitric oxide synthase 1 (Rattus norvegicus), sequence (P29476 whole entry): as above

| Compound | nNOS activity [1] [%] | nNOS activity [2] [%] | nNOS activity [3] [%] | nNOS activity [4] [%] | nNOS activity [5] [%] | nNOS activity [6] [%] | NS [7] | also measured |
| --- | --- | --- | --- | --- | --- | --- | --- | --- |
| CCCC(=O)NC(CC(=O)c1cccc(OC)c1)C(=O)O (stereo not given) | 101 | 99.9 | 101 | 100 | 105 | 99.7 |  |  |
| CCOC(=O)C(CC(=O)c1cccc([N+](=O)[O-])c1)(NC(C)=O)C(=O)OCC |  |  |  |  |  |  | Insoluble |  |
| COc1ccc(N(C)C)c(C(=O)CC(NC(C)=O)C(=O)O)c1 (stereo not given) | 99.6 | 100 | 99.9 | 100 | 99 | 101 |  |  |
| CCOC(=O)C(CC(=O)c1cccc([N+](=O)[O-])c1)(NC(=O)CC)C(=O)OCC |  |  |  |  |  |  | Insoluble |  |
| CCCC(=O)NC(CC(=O)c1cc(OC)ccc1N)(C(=O)OCC)C(=O)OCC |  |  |  |  |  |  | Insoluble |  |
| C/C=C/C(=O)NC(CC(=O)c1cccc(OC)c1)(C(=O)OCC)C(=O)OCC |  |  |  |  |  |  | Insoluble |  |
| CCOC(=O)C(CC(=O)c1cccc(OC)c1)(NC(=O)C1CC1)C(=O)OCC |  |  |  |  |  |  | Insoluble |  |
| COc1ccc(NCc2ccccc2)c(C(=O)CC(NC(C)=O)C(=O)O)c1 (stereo not given) | 100 | 101 | 101 | 100 | 100 | 98.2 |  |  |
| CCCC(=O)NC(CCC(=O)c1ccccc1)(C(=O)OCC)C(=O)OCC |  |  |  |  |  |  | Insoluble |  |
| CCOC(=O)C(CC(=O)c1cc(OC)ccc1NCc1ccccc1)(NC(C)=O)C(=O)OCC |  |  |  |  |  |  | Insoluble |  |
| CCCC(=O)NC(CC(=O)c1cccc(OC)c1)(C(=O)OCC)C(=O)OCC |  |  |  |  |  |  | Insoluble |  |
| CCCC(=O)NC(C(=O)OCC)(C(=O)OCC)C(C)C(=O)c1ccccc1 (stereo not given) |  |  |  |  |  |  | Insoluble |  |
| CCOC(=O)C(CC(=O)c1cc(OC)ccc1N(C)C)(NC(C)=O)C(=O)OCC |  |  |  |  |  |  | Insoluble |  |
| COc1cccc(C(=O)CC(NC(C)=O)C(=O)O)c1 (stereo not given) | 87.2 | 92.7 | 100 | 100 | 95.7 | 103 |  |  |
| CCCC(=O)NC(CC(=O)c1cc(OC)ccc1N)C(=O)O (stereo not given) | 77.3 | 85.8 | 82.1 | 100 | 55 | 67.4 |  | IC50 (Nitric oxide synthase 1): > 1000 µM |
| CCOC(=O)C(CC(=O)c1cccc(OC)c1)(NC(=O)C1CCCCC1)C(=O)OCC |  |  |  |  |  |  | Insoluble |  |
| COc1ccc(N)c(C(=O)CC(NC(C)=O)C(=O)O)c1 (stereo not given) [KYNURENIN] | 65.8 | 78.6 | 73.4 | 100 | 31.5 | 64 |  | IC50 (Nitric oxide synthase 1): 41 µM |
| CCOC(=O)C(CC(=O)c1cccc(OC)c1)(NC(=O)c1ccccc1)C(=O)OCC |  |  |  |  |  |  | Insoluble |  |
